# Source: PubChem (several laboratories)
# This excerpt belongs to a sample that is enriched for hits.
# Lmaj promast = inhibitors of Leishmania major promastigote growth; Leishmania major promastigotes, resazurin fluorescence viability; inhibition, % at 10 µM; 200,000 tested, 9% active; AID 1063; in the data active means inhibition above about 50%;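 further: promastigotes grown with compound for 44 hours at 28 °C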
# NALP1 yeast inh = inhibitors of NALP1 inflammasome in yeast | inhibition, % at 10 µM | S. cerevisiae NALP1/ASC/caspase-1 growth, X-gal OD620, 72 h | 280,000 tested, 0.61% active | AID 2071; in the data active means inhibition mostly above about 24%, no sharp cut-off; inactive means mostly below about 32%
# NALP3 yeast inh = inhibitors of NALP3 inflammasome in yeast | 330,000 tested, 0.39% active | Yeast reconstituted NLRP3/ASC/caspase-1, beta-gal luminescence, 24 h | AID 2825 | inhibition, % at 10 µM;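 active means inhibition of 50% or more; inactive means inhibition below 50%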;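 further: plate controls were induced DMSO wells for no effect and uninduced yeast grown without galactose for full effect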
# Calb FLC = C. albicans growth modulation with fluconazole; growth inhibition, % (concentration not given with the values); C. albicans CaCi-2 + fluconazole, Alamar Blue growth, 48 h; AID 1979; 300,000 tested, 0.57% active;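 active means growth inhibition above about 58% in most replicates, limit read from the data, passing the limit was not always enough; inconclusive means exactly half the replicates above a set limit; inactive means most replicates below a set limit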;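 further: all wells also contain fluconazole at 8 µg/ml as a sub-toxic cotreatment; 0% = median of DMSO wells and 100% = median of geldanamycin control wells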
# PolyA inh = yeast polyadenylation inhibition | S. cerevisiae SKY197-pL101 polyadenylation reporter, beta-gal luminescence; efflux-impaired pdr1/pdr3 knockout yeast; score 100 = 6 SD above DMSO | activity score, % at 12 µM | 300,000 tested, 0.02% active | AID 1875;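 active means lowest replicate activity score at least 50, where 100 means six control SD above control mean; inconclusive means lowest score under 50 but half or more replicates reach 50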;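 further: yeast exposed to compound for 9 h at 30 °C; higher score means more reporter readthrough which indicates perturbed polyadenylation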
# T cruzi repl = T. cruzi replication inhibition; T. cruzi beta-gal in NIH3T3, luminescence, 90 h; inhibition, % (no concentration beside the values); 300,000 tested, 1.4% active;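 active means mean inhibition across valid replicates above about 55%, limit read from the data; inconclusive means mean below that limit but half or more replicates reach it; inactive means mean below it, under half of replicates reach it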;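 further: signal also drops with host cell toxicity which is not excluded here; 0% = plate median of DMSO wells and 100% = zero luminescence signal; higher percent means less beta-gal luminescence so fewer parasites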
#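 System – NIH/3T3 host cells with β-galactosidase reporter T. cruzi · Doses – single 50 nL compound addition per well in DMSO · Reagent – 5000 T. cruzi trypomastigotes/well · Medium – Low-serum DMEM with 2% FBS · Timing – ≥90 h infection period, 3 h prior cell attachment · Evaluation – parasite load inhibition, % · Technique – GalScreen luminescence, 60 min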
# * hit, by the source's call; ? = inconclusive; . = not tested or not shown.
SMILES,Lmaj promast,NALP1 yeast inh,NALP3 yeast inh,Calb FLC,PolyA inh,T cruzi repl
CNC(=O)c1c(NC(=O)CS(=O)(=O)c2ccc(F)cc2)sc(C)c1C,.,.,16,10,10,-7
Cc1ccc(NC(=S)N2CCN(Cc3ccc4c(c3)OCO4)CC2)c(C)c1,89*,.,18,-4,13,-10
Cc1cc(C(=O)CSc2ccccc2)cc(C)c1O,.,-3,26,-18,5,-19
N#C/C(=C/c1ccc(Sc2nc3ccccc3[nH]2)o1)c1cccc(F)c1,16,1,16,8,-8,-1
Cc1cc2c3c(c1)C1(C(=O)N3C(C)(C)CC2C)C(C#N)=C(N)Oc2cc(O)ccc21 (stereo unspecified),100*,-6,15,-20,10,66*
CC1CCCCN1c1nc(-c2ccncc2)nc2ccccc12 (stereo unspecified),81*,14,1,-3,-17,60*
COC(=O)[C@@]12CCCCN1[C@H](c1ccc(-c3cc(C(C)=O)cs3)cc1)[C@H]1C(=O)N(C)C(=O)[C@H]12,.,.,24,13,-8,-13
COc1cc(OC)c(NC(=O)c2csc(C)c2)cc1Cl,.,11,40,0,24,5
CC(C)(C)N1CC23C=CC(C[C@@H]2C1=O)O3 (stereo partly specified),.,.,9,-8,-5,-12
CCn1c2c(c(=N)c3c1CCC3)CCC2,32,18,9,-9,2,-21
O=C(CN1C2=NCCCN2c2ccccc21)c1cccc(Br)c1,94*,12,1,4,5,14
O=[N+]([O-])c1ccc(NCCCN2CCOCC2)c([N+](=O)[O-])c1,84*,18,11,0,-9,0
Clc1cccc(-c2ccc(CNCCCN3CCOCC3)o2)c1,77*,13,15,2,-5,42
c1coc(Cn2nnnc2CN2CCN(C3CCCC3)CC2)c1,74*,-14,-6,-8,5,1
Cc1cc(C(=O)COC(=O)c2ccc(N)c([N+](=O)[O-])c2)c(C)n1Cc1ccc2c(c1)OCO2,.,.,0,-5,6,23
CC(C)(C)c1cc(CCC(=O)NNC(=O)c2ccco2)cc(C(C)(C)C)c1O,25,22,18,1,-5,9
O=C(NC1CC2CCCC(C1)N2Cc1ccco1)NC12CC3CC(CC(C3)C1)C2 (stereo unspecified),89*,-4,15,-25,-2,27
CCn1c(O)c(N=NC(=O)c2cccs2)c2ccccc21,11,-14,49,54*,-21,24
CSc1cccc(NC(=S)N2CCC(N(C)C3CCCCCC3)CC2)c1,88*,12,9,-4,-7,33
Cc1ccc(NC(=O)Cc2nc(CCl)cs2)cc1,68*,32,4,-16,-5,-14
Fc1ccc(Nc2cccc3nccnc23)cc1,50*,21,13,3,0,0
O=c1cc(CN2CCN(c3ccccc3)CC2)c2cc(O)c(-c3ccccc3)cc2o1,73*,11,24,-29,-1,-6
CCCS(=O)(=O)N1CCN(CC2CC=CCC2)CC1 (stereo unspecified),76*,14,6,-6,20,-14
O=C(NCC1CCCO1)c1cc2c([nH]c3ccccc32)c(-c2cccc(Br)c2)n1 (stereo unspecified),.,-2,12,-5,-6,55*
O=C(NCCCN1CCOCC1)C(C(=O)c1ccccc1)n1ccccc1=O (stereo unspecified),-5,40*,-1,-3,2,-15
SMILES,Lmaj promast,NALP1 yeast inh,NALP3 yeast inh,Calb FLC,PolyA inh,T cruzi repl
O=C(NN=C1C2CC3CC(C2)CC1C3)c1ccncc1,-4,13,4,-2,8,1
CC(=O)c1ccc(OCC(O)CN2CCN(c3ccccn3)CC2)cc1 (stereo unspecified),5,-1,-1,-20,13,6
COc1ccc(C2CC(C(F)(F)F)n3nc(C(=O)Nc4c(C)n(C)n(-c5ccccc5)c4=O)c(Cl)c3N2)cc1 (stereo unspecified),69*,35,18,-5,10,5
Cc1cccc(-n2ccnc2SCC(=O)N2CCCc3ccccc32)c1C,60*,18,-5,-6,-4,7
O=C(CCNC(=O)c1ccc(Cl)cc1)Nc1ccc(S(=O)(=O)N2CCCCC2)cc1,.,.,0,9,?,10
C=CCOc1ccc(CNn2nnnc2N)cc1,0,11,5,-2,3,3
CCCc1nnc(NC(=O)C2CCN(C(=O)c3ccco3)CC2)s1,.,8,2,1,4,-23
COc1cccc(CN2CCN(C(=O)c3ccco3)CC2)c1,.,0,12,-12,14,3
O=C(Nc1ncccc1O)c1ccc2c(c1)OCCO2,.,.,11,0,-9,-9
Cc1ccc(-n2nc(C)c3c(C)c(CCC(=O)NCC4CCCO4)c(=O)n(C)c32)cc1 (stereo unspecified),.,8,19,5,-19,63*
COc1ccc(C(O)P(=O)(OCC(C)C)OCC(C)C)c(OC)c1 (stereo unspecified),65*,9,-10,26,-5,1
O=C(c1ccc([N+](=O)[O-])cc1)N1CCN(c2ncccn2)CC1,.,.,15,-1,1,-6
COc1ccc(S(=O)(=O)Cc2ccc(C(=O)N3CCN(c4ccc(Cl)cc4)CC3)o2)cc1,45,-2,6,11,7,3
Cc1cc(NCCCn2ccnc2)n2ncc(-c3ccccc3)c2n1,89*,-1,8,.,.,.
O=S(=O)(c1cccc2nsnc12)N1CCOCC1,4,15,0,11,-6,-14
CCCCN(CC)CCNC(=O)c1nn(-c2ccc(OC)cc2)c(=O)c2c1c1ccccc1n2C,7,-6,12,-9,15,57*
COc1ccc(OCCC(=O)NCc2ccccc2)cc1,-4,42,23,0,8,7
CC(=O)N1CCC(N(CCN2CCOCC2)C(=S)Nc2ccc(C)c(C)c2)CC1,1,0,5,-2,-1,1
Cc1ccc(CNC(=S)Nc2ccc(NS(=O)(=O)c3ccc(C)cc3)cc2)cc1,.,12,21,-2,-9,44
COc1ccc(-c2cc(C(F)(F)F)nc(N3CCN(C)CC3)n2)cc1,38,23,17,-15,-12,33
CC(=O)Nc1ccc(OC(=O)c2cc([N+](=O)[O-])ccc2Cl)cc1,-6,16,16,16,-30,-19
Cc1ccc(NC(=O)c2ccc(NCCCN3CCOCC3)c([N+](=O)[O-])c2)cc1Cl,99*,12,25,4,-3,33
